Test results published in PubChem BioAssay.
Active and inactive are the calls of the source.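 The calls were made as follows, unless noted: active = fluorescence slope after compound addition differing from the mean of all tested samples at 99.7% confidence, mostly higher but some lower; inactive = the rest.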

Columns and labels:
[1] = inhibitors of TNFa-induced NFkB p65 translocation, primary screen, imaging, HUVEC, MLSMR starter and 10KST1 sets (AID 438;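 active = inhibition above 20% together with a positive visual image hit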;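 also: compound added about 3h40 before a 20 min TNFalpha stimulation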;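 as to inhibition: signal is the nuclear over cytoplasmic p65 intensity ratio per well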); conditions: HUVEC TNFa-induced p65 nuclear translocation; cell count: measured here: nuclei count (cytotoxicity indicator), at 2.08 µM; inhibition: at 2 µM, stronger effect = higher value, 0% TNFa-plus-vehicle, 100% no-TNFa wells
[2] = inhibitors of mutant huntingtin aggregation, primary screen, imaging, exon1htt(103Q)mCFP cells, high-content imaging (AID 483;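 active = visual image review flags a hit and inhibition of aggregation exceeds 20%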;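 also: compound exposure lasted 3 days before fixation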;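 as to nuclei count: percent of the per-plate median nuclei count of sample wells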); conditions: exon1htt(103Q)mCFP cell line, aggregate imaging, at 2 µM; inhibition of aggregation: stronger effect = higher value; nuclei count: measured here: cell count, toxicity
[3] = inhibitors of E-selectin induction by TNFa, primary screen, imaging, HUVEC, immunofluorescence, MLSMR starter and 10KST1 sets (AID 487;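 active = visually confirmed hit in the image check and inhibition above 20%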;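 as to inhibition: signal is fraction of cell area covered by stained E-selectin grains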;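 as to nuclei count: 100% = median nuclei count of all wells on the same plate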); conditions: HUVEC TNFalpha-induced E-selectin immunofluorescence imaging, at 2 µM; inhibition: stronger effect = higher value; nuclei count: measured here: cell number, toxicity
[4] = molecular target: Voltage-gated potassium channel subunit beta-2 (Rattus norvegicus) (UniProt P62483); test: KvBeta enzyme negative modulators, primary screen, biochemical, NADPH fluorescence (AID 622;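 active = fluorescence slope higher than the sample average by over 3 SD, cut at about -0.22 in these data, passing the limit was not always enough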;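 also: slope of raw intensity against log time taken from 70 to 1610 s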); conditions: recombinant KvBeta, 4-cyanobenzaldehyde reduction, at 10 µM, stronger effect = higher value
[5] = molecular target: Voltage-gated potassium channel subunit beta-2 (Rattus norvegicus) (UniProt P62483); test: KvBeta positive modulators, primary screen, biochemical, NADPH fluorescence (AID 623;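 active = NADPH fluorescence slope more negative than the mean of all samples by about 3 SD, 99.7% confidence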;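 also: fluorescence intensity change per second fitted from 20 to 320 s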); conditions: Recombinant KvBeta, NADPH fluorescence decrease slope, 10 min; at 10 µM; stronger effect = lower value
[6] = molecular target: Muscarinic acetylcholine receptor M4 (Homo sapiens) (UniProt P08173); test: compounds altering M4/GIRK thallium flux, either direction, primary screen, M4 allosteric agonist project, cell-based, HEK293 M4/GIRK, BTC-AM (AID 625); conditions: at 10 µM, actives lie on both sides;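 also: thallium influx through GIRK channels coupled to M4 in HEK293 cells with BTC-AM dye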
How it was run: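 Assay system: HEK293 cells with M4 receptor and GIRK channels / Controls: carbachol and DMSO controls / Schedule: 1 h dye loading, 2 min kinetic read / Technique: kinetic fluorescence with BTC-AM dye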

[7] = inhibitors of Sendai virus-induced IRF3 signaling, primary screen, TLR/RLR signaling modifier project, cell-based, Sendai virus stimulus, luciferase, 10K MLSCN set (AID 602276;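 active = inhibition at or above 50% at 10 µM; inactive = inhibition below 50%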;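 also: firefly luciferase from ISG56 promoter only with Renilla not read in this screen; 0% = Sendai virus plus DMSO and 100% = medium plus DMSO without virus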); conditions: HEK293 RL24 IRF3 luciferase reporter, at 10 µM, stronger effect = higher value
[8] = inhibitors of poly I:C-induced TLR3 signaling, primary screen, cell-based, poly I:C stimulus, luciferase, 10K MLSCN set (AID 602277;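 active = inhibition of the reporter signal at or above 50%; inactive = inhibition below 50%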); conditions: HEK293-TLR3 RL24 IRF3 luciferase reporter, at 10 µM, stronger effect = higher value

Muscarinic acetylcholine receptor M4 (Homo sapiens), sequence (P08173 whole entry, looked up): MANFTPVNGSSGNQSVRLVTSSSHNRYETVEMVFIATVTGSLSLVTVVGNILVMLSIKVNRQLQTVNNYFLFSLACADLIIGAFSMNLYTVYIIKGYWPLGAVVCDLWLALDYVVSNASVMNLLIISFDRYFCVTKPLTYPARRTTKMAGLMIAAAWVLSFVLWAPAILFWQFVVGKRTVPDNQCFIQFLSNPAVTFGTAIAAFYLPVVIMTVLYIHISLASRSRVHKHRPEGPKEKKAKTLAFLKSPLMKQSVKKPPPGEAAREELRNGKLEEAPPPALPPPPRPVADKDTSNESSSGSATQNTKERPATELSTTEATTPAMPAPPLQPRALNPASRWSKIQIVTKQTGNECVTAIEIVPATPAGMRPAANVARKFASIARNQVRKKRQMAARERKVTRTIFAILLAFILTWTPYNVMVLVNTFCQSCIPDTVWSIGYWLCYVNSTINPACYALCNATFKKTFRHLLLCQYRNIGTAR
Voltage-gated potassium channel subunit beta-2 (Rattus norvegicus), sequence (P62483 whole entry, looked up): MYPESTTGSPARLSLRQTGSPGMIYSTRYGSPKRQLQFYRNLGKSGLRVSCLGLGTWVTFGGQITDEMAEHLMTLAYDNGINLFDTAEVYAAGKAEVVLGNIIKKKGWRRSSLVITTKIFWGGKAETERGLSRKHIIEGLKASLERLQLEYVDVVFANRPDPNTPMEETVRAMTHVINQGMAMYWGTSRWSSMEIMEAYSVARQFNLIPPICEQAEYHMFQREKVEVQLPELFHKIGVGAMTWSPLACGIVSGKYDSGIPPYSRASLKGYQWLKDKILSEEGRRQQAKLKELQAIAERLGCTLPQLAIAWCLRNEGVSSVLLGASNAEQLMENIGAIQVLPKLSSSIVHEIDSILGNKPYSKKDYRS

SMILES | cell count [1] | inhibition [1] | inhibition of aggregation [2] | nuclei count [2] [%] | inhibition [3] | nuclei count [3] [%] | fluorescence slope [4] | NADPH fluorescence slope [5] | fluorescence slope [6] | inhibition [7] | inhibition [8]
COC(=O)c1ccccc1NC(=O)Nc1cccs1 | 567 | -11.5% (inactive) | -4.6% (inactive) | 96.1 | -29.5% (inactive) | 110 | -0.425 (inactive) | -9.4e-05 (inactive) | 0.00583 (inactive) | 10.3% (inactive) | 11.6% (inactive)
CCNC(=O)C1CC(=O)N(Cc2ccc3c(c2)OCO3)C(=Nc2ccc(OCC)cc2)S1 (stereo unspecified) | 577 | -3.7% (inactive) | 13.6% (inactive) | 108 | -3.2% (inactive) | 119 | -0.588 (inactive) | 1.7e-05 (inactive) | 0.00371 (inactive) | 17.9% (inactive) | 21.2% (inactive)
CCc1cc2c(NCCC(=O)O)ncnc2s1 | 507 | 15.8% (inactive) | 4.4% (inactive) | 103 | 13.4% (inactive) | 110 | -0.562 (inactive) | 1.3e-05 (inactive) | 0.00669 (inactive) | 12.3% (inactive) | 17.4% (inactive)
C=CCN(CC=C)C(=O)CN1C(=O)c2ccccc2C1=O | 356 | 0.2% (inactive) | 27.5% (inactive) | 83.2 | -103% (inactive) | 117 | -0.572 (inactive) | -1.3e-05 (inactive) | 0.0065 (inactive) | 19.9% (inactive) | 22.1% (inactive)
CSc1nc(NC(C)(C)C)nc(Oc2ccc(=O)[nH]n2)n1 | 356 | -6.2% (inactive) | 10.5% (inactive) | 86.5 | -29.6% (inactive) | 107 | -0.594 (inactive) | 1.9e-06 (inactive) | 0.0039 (inactive) | 12.8% (inactive) | 11.8% (inactive)
Cc1cc(NC(=O)CN2CCC(O)(c3cccc(F)c3)CC2)no1 | 584 | -53.1% (inactive) | 0.2% (inactive) | 103 | -107% (inactive) | 117 | -0.283 (inactive) | -1.6e-05 (inactive) | 0.00664 (inactive) | -0.229% (inactive) | 20.2% (inactive)
Cc1cc(OC(=O)N2CCOCC2)cc(C)c1Cl | 309 | -12.3% (inactive) | -22.3% (inactive) | 114 | -50% (inactive) | 130 | -0.444 (inactive) | 5.1e-05 (inactive) | 0.00877 (inactive) | -13.8% (inactive) | 99.2% (active)
CCOC(=O)c1sc(NC(=O)CSc2nnc(-c3ccco3)n2CC)c(C(=O)OCC)c1C | 696 | -10.9% (inactive) | -26.7% (inactive) | 104 | -27.8% (inactive) | 92.7 | -0.565 (inactive) | -3.7e-05 (inactive) | 0.00558 (inactive) | -9.39% (inactive) | -38.2% (inactive)
Cc1cccc(-n2c(N)c(C(=O)N3CCN(C)CC3)sc2=S)c1 | 786 | 0.5% (inactive) | -24.6% (inactive) | 96.9 | -25.5% (inactive) | 114 | -0.56 (inactive) | -2.7e-06 (inactive) | 0.00592 (inactive) | -4.11% (inactive) | 6.8% (inactive)
Cn1c(C(=O)NCC2CCCO2)cc2c(=O)[nH]c3ccccc3c21 (stereo unspecified) | 334 | 11.8% (inactive) | -27.1% (inactive) | 114 | 47.5% (inactive) | 76.8 | -0.355 (inactive) | -5.9e-05 (inactive) | 0.00794 (inactive) | -11.9% (inactive) | -5.12% (inactive)
COC(=O)c1cc(O)c(OCc2ccccc2)c(O)c1 | 775 | -2.2% (inactive) | 20.1% (inactive) | 112 | -8.4% (inactive) | 112 | -0.552 (inactive) | 4.3e-05 (inactive) | 0.00449 (inactive) | -22% (inactive) | -58.4% (inactive)
CC(=O)Nc1ccc(Cl)c(C(N)=O)c1 | 445 | -0.6% (inactive) | -12.1% (inactive) | 94.4 | -97.8% (inactive) | 113 | -0.581 (inactive) | -7.9e-05 (inactive) | 0.00404 (inactive) | 19.4% (inactive) | 23.4% (inactive)
COc1ccc(C2=Nn3c(nnc3-c3cccnc3)SC2)cc1 | 367 | -0.8% (inactive) | 6.7% (inactive) | 104 | 25.5% (inactive) | 109 | -0.464 (inactive) | 1.1e-05 (inactive) | 0.00808 (inactive) | 5.59% (inactive) | 7.82% (inactive)
CCN(c1ccccc1)S(=O)(=O)c1ccc(F)cc1C | 207 | 4.7% (inactive) | -4.7% (inactive) | 66.7 | -11.8% (inactive) | 119 | -0.58 (inactive) | -2.3e-05 (inactive) | 0.00509 (inactive) | 12.3% (inactive) | 22.6% (inactive)
Cn1cccc1C(=O)NC(=O)CSc1nnc(C2CC2)n1-c1ccccc1 | 670 | -2% (inactive) | -30.7% (inactive) | 93.6 | 27.3% (inactive) | 62.6 | -0.589 (inactive) | 4.6e-06 (inactive) | 0.00691 (inactive) | 26.6% (inactive) | 9.42% (inactive)
CCOC(=O)N1CCN(C(=O)C(NS(=O)(=O)c2cccc3nsnc23)c2ccccc2)CC1 (stereo unspecified) | 588 | 1.5% (inactive) | 13.3% (inactive) | 106 | 51.1% (inactive) | 81.6 | -0.599 (inactive) | 1.3e-05 (inactive) | 0.0056 (inactive) | 3.16% (inactive) | 9.73% (inactive)
C=CCn1c(=O)[nH]c2cc(C(=O)N3CCN(c4cc(C)ccc4C)CC3)ccc2c1=O | 481 | -28.5% (inactive) | -1.6% (inactive) | 109 | -67.4% (inactive) | 127 | -0.245 (inactive) | -2.6e-05 (inactive) | 0.00726 (inactive) | 14.1% (inactive) | -2.95% (inactive)
Cn1c(=O)[nH]c(=O)c2c1nc(N1CCNCC1)n2Cc1cccc2ccccc12 | 387 | 1.1% (inactive) | 13.1% (inactive) | 99.6 | -83.1% (inactive) | 106 | -0.59 (inactive) | -5.5e-05 (inactive) | 0.00615 (inactive) | 13.2% (inactive) | 28.8% (inactive)
Cc1nc(NCCNC(=O)c2ccco2)c2c(C)c(C)sc2n1 | 803 | -4.2% (inactive) | -8.7% (inactive) | 136 | -34.1% (inactive) | 117 | -0.548 (inactive) | 1.6e-05 (inactive) | 0.00498 (inactive) | 12.1% (inactive) | 6.83% (inactive)
COC(=O)c1oc2ccc(OC)cc2c1N | 669 | 5.5% (inactive) | 18.1% (inactive) | 85.1 | -4.2% (inactive) | 101 | -0.523 (inactive) | 5.1e-06 (inactive) | 0.00575 (inactive) | -31.8% (inactive) | -55% (inactive)
CC(C)OC(=O)CSc1nnc(Cc2ccccc2)n1Cc1ccco1 | 726 | 28.5% (active) | -13% (inactive) | 106 | 44% (inactive) | 100 | -0.419 (inactive) | -2.4e-05 (inactive) | 0.0048 (inactive) | 10.9% (inactive) | 6.75% (inactive)
Cc1nc2ccccc2cc1C(=O)NCc1ccco1 | 387 | 3.2% (inactive) | -3.6% (inactive) | 75.3 | -278% (inactive) | 126 | -0.53 (inactive) | -3.7e-05 (inactive) | 0.00494 (inactive) | 1.46% (inactive) | 0.0614% (inactive)
O=C(Cn1c(SCC(=O)N2CCCc3ccccc32)nc2ccccc21)N1CCCC1 | 723 | -5.1% (inactive) | -15.7% (inactive) | 107 | -126% (inactive) | 124 | -0.458 (inactive) | -3.6e-05 (inactive) | 0.00587 (inactive) | 1.52% (inactive) | 20.1% (inactive)
CCN(CC)C(=O)c1ccc(NS(=O)(=O)c2ccccc2)cc1 | 444 | 0.9% (inactive) | -9.8% (inactive) | 112 | -22.4% (inactive) | 117 | -0.478 (inactive) | -0.000282 (inactive) | 0.0035 (inactive) | -7.99% (inactive) | -12.2% (inactive)
CC(C)(C)n1nc2c(c1NC(=O)COc1ccc(Cl)cc1)CSC2 | 643 | 3.8% (inactive) | 13.9% (inactive) | 93.1 | 30.9% (inactive) | 95.3 | -0.467 (inactive) | -3.3e-06 (inactive) | 0.00791 (inactive) | 18% (inactive) | 25.3% (inactive)
CCCCc1cc(=O)oc2cc(C)cc(OC(C)C(=O)O)c12 (stereo unspecified) | 452 | -2.1% (inactive) | -5.4% (inactive) | 110 | -39.6% (inactive) | 134 | -0.0718 (inactive) | -1e-05 (inactive) | 0.00603 (inactive) | 5.95% (inactive) | 21.5% (inactive)
